From ChEMBL document CHEMBL1134032, “Rational design, synthesis, and biological evaluation of rigid pyrrolidone analogues as potential inhibitors of prostate cancer cell growth” (Bioorg Med Chem Lett, 2001) come the findings set out here.

Experiment [1] deals with Protein kinase C alpha type (Homo sapiens, UniProt P17252). Nature of the experiment: Inhibition of [3H]-phorbol 12,13-dibutyrate (PDBu) binding to human recombinant protein kinase C alpha. The method in brief: (§1)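 Competitive displacement of [3H]PDBu binding from recombinant human PKC isozymes (alpha, beta, gamma, delta, epsilon), each tested separately. Affinity is reported as Ki in nM.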

For experiment [2], the target named is T1, Protein kinase C epsilon type (Homo sapiens, UniProt Q02156).
T1 sequence (Q02156 whole entry): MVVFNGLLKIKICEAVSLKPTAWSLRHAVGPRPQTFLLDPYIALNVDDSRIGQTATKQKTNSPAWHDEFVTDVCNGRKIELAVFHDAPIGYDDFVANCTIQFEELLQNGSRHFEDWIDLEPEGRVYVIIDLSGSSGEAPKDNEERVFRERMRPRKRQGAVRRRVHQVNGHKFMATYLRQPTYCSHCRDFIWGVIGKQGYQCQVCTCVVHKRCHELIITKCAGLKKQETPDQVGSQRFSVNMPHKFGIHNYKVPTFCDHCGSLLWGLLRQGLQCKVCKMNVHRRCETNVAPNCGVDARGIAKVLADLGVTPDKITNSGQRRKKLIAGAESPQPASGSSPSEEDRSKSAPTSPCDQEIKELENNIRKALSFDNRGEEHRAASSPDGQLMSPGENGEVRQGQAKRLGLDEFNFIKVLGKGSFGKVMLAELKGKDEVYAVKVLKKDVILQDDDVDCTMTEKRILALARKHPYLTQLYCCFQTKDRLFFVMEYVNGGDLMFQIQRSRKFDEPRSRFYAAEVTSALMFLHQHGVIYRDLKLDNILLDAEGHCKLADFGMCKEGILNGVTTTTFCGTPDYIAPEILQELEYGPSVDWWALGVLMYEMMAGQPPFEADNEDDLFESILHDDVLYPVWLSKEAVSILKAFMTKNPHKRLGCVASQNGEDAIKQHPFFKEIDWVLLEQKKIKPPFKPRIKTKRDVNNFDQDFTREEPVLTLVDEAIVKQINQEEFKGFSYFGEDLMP
Nature of the experiment: Inhibition of [3H]-phorbol 12,13-dibutyrate (PDBu) binding to human recombinant protein kinase C epsilon. The method in brief:
as §1

The target of experiment [3] is Protein kinase C delta type (Homo sapiens, UniProt Q05655). Nature of the experiment: Inhibition of [3H]-phorbol 12,13-dibutyrate (PDBu) binding to human recombinant protein kinase C delta. The essentials: as §1
Protein kinase C delta type, sequence (Q05655 whole entry): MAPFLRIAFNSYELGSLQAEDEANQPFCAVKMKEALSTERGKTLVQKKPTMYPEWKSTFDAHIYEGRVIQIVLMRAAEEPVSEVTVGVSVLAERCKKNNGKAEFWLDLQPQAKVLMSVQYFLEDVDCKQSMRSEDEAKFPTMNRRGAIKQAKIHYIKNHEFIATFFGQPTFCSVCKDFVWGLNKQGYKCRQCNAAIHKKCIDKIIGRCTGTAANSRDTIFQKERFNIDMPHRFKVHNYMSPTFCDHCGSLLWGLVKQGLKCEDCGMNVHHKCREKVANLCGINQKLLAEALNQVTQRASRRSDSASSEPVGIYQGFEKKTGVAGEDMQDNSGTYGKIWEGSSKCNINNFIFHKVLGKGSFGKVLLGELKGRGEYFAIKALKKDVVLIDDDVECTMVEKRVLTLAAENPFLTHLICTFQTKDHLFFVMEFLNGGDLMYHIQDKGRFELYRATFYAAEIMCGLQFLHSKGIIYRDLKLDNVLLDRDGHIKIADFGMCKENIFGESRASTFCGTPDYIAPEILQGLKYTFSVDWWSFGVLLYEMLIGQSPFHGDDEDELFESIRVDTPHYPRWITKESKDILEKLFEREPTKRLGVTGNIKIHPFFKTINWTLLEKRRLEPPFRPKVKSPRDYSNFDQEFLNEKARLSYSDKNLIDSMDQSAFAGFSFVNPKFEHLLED
Experiment [4] addresses Protein kinase C gamma type (Homo sapiens, UniProt P05129). Description: Inhibition of [3H]-phorbol 12,13-dibutyrate (PDBu) binding to human recombinant protein kinase C gamma. The method in brief:
as §1

Experiment [5] concerns the target Protein kinase C beta type (Homo sapiens, UniProt P05771). Description: Inhibition of [3H]-phorbol 12,13-dibutyrate (PDBu) binding to human recombinant protein kinase C beta. The essentials:
as §1

Protein kinase C beta type, sequence (P05771 whole entry): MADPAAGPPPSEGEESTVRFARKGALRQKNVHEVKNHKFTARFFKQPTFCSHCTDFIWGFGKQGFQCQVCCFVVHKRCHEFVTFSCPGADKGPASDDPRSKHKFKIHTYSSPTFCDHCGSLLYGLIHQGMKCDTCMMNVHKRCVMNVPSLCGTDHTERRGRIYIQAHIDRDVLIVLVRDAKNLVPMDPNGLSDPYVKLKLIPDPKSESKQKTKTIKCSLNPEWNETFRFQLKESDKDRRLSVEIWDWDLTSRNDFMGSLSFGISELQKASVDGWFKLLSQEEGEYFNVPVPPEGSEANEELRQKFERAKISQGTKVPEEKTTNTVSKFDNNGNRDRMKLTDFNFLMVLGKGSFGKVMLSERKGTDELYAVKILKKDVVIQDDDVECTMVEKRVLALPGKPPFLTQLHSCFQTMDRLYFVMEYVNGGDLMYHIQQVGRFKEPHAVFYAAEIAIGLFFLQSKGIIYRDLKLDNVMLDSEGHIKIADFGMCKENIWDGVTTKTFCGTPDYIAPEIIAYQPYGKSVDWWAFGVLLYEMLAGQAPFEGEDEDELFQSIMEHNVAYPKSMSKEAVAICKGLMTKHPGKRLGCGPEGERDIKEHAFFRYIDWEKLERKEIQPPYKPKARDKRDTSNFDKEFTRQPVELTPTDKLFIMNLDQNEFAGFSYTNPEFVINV

For the compound `CCCCCCCCC#Cc1ccc2c(c1)[C@](C)(C(C)C)[C@H]1C(=O)N[C@H](CO)[C@@H]21`, the Ki – broadly, the dissociation constant of the complex between target and ligand, obtained from inhibition or displacement – was 580 nM in experiment [1], 469 nM in experiment [2], 1630 nM in experiment [3] and 279 nM in experiment [4].
For the compound `CCCCCCCCC#Cc1ccc2c(c1)C[C@@H](CO)NC(=O)[C@H](C(C)C)N2C`, the Ki is 23 nM in experiment [1]; 40 nM in experiment [2]; 114 nM in experiment [3]; 70 nM in experiment [5]; 43 nM in experiment [4].
Consider `CCCCCCCCCCCCCC(=O)O[C@@H]1[C@@H](C)[C@@]2(O)[C@@H](C=C(CO)C[C@]3(O)C(=O)C(C)=C[C@@H]23)[C@@H]2C(C)(C)[C@]12OC(C)=O` [PHORBOL MYRISTATE ACETATE], for which the Ki in experiment [2] was found to be 0.45 nM; in experiment [3] it was 0.8 nM; in experiment [5] it was 1.8 nM; in experiment [4], 4.9 nM.
